Usually IC50 stands for the point on the concentration scale where inhibition reaches its midpoint.

The source made the active and inactive calls. The calls are words filed in the database; no cut-off is given here.

Our source for the IC50 and inhibition values is ChEMBL document CHEMBL1914339, “Design, synthesis and biological evaluation of pyridine acyl sulfonamide derivatives as novel COX-2 inhibitors” (Bioorg Med Chem, 2011).

The subject of one assay is HepG2. Kind of assay: Antiproliferative activity against human HepG2 cells after 48 hrs by MTT colorimetric assay. It is filed as functional, cell-based. The settings on record: HepG2, 48 h. An outline of the steps:
(§1)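 Cells seeded at 2 × 10⁴ cells/ml and grown 24 h, then exposed in exponential growth to final compound concentrations of 0.1 to 100 for 48 h. Survival read by MTT (0.5 mg/mL in DMEM, 4 h) with absorbance at 570 nm. Three replicate wells per concentration; each assay run at least three times.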
(In general: Tetrazolium assays rely on reduction of a dye to a coloured formazan, in cell work by metabolically active cells.)
In the case of `O=C(NS(=O)(=O)c1ccccc1)c1cccc(C(=O)NS(=O)(=O)c2ccccc2)n1`, the IC50 amounted to 5.3 µM.
Same read-out and setting: the figure for `O=C(NS(=O)(=O)c1ccc(Cl)cc1)c1ccccn1` is 8.1 µM.
On the same count and under the same terms, under `O=C(NS(=O)(=O)c1ccc(Cl)cc1)c1cccc(C(=O)NS(=O)(=O)c2ccc(Cl)cc2)n1` stands 3.8 µM; under `O=C(NS(=O)(=O)c1ccccc1)c1cccnc1`, 10.4 µM.
With `O=C(NS(=O)(=O)c1ccccc1)c1ccccn1`, the IC50 worked out at 9.9 µM.
Compound `Cc1ccc(-c2cc(C(F)(F)F)nn2-c2ccc(S(N)(=O)=O)cc2)cc1` [CELECOXIB] displayed an IC50 of 95.5 µM.
The same measure, in the same setting: under `O=C(NS(=O)(=O)c1ccc(Br)cc1)c1cccnc1` stands 6.7 µM.
The same measure, in the same setting: under `O=C(NS(=O)(=O)c1ccc(F)cc1)c1cccc(C(=O)NS(=O)(=O)c2ccc(F)cc2)n1` stands 3.7 µM.
Compound `Cc1ccc(S(=O)(=O)NC(=O)c2ccccn2)cc1` had an IC50 of 12.1 µM.
Same read-out and setting: under `O=C(NS(=O)(=O)c1ccc(Br)cc1)c1ccncc1` stands 6.3 µM; under `O=C(NS(=O)(=O)c1ccc(Br)cc1)c1cccc(C(=O)NS(=O)(=O)c2ccc(Br)cc2)n1`, 1.2 µM.
`O=C(NS(=O)(=O)c1ccc(F)cc1)c1ccncc1` displayed a half-inhibitory concentration (IC50) of 12.4 µM.

In another assay the target is Prostaglandin G/H synthase 1 (Mus musculus) (UniProt P22437).
Sequence of Prostaglandin G/H synthase 1 (Mus musculus) (P22437 whole entry, looked up): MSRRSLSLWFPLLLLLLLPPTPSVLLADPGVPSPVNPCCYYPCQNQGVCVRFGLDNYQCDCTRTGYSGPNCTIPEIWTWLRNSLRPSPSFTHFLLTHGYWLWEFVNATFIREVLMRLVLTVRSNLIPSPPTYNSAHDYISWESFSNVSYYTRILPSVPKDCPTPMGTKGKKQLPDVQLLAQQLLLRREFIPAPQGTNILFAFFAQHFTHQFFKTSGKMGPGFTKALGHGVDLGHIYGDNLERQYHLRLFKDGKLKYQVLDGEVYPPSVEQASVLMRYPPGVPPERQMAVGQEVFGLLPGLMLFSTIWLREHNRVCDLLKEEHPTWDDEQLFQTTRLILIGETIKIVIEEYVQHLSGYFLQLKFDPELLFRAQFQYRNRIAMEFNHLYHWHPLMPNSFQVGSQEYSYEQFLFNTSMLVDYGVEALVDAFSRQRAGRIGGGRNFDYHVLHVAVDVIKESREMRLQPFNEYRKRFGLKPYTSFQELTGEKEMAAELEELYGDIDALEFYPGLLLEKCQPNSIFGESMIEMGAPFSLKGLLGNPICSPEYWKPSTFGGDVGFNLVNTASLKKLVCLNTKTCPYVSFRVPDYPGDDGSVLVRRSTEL
Settings: not given
In the case of `O=C(NS(=O)(=O)c1ccccc1)c1cccc(C(=O)NS(=O)(=O)c2ccccc2)n1`, the IC50 came out at 35.8 µM.
Still for that read-out and setting: the figure for `O=C(NS(=O)(=O)c1ccc(Cl)cc1)c1ccccn1` is 39.7 µM; for `O=C(NS(=O)(=O)c1ccc(Cl)cc1)c1cccc(C(=O)NS(=O)(=O)c2ccc(Cl)cc2)n1` it is 41.5 µM.
On to `O=C(NS(=O)(=O)c1ccccc1)c1cccnc1`, for which the IC50 is > 50 µM.
Same read-out and setting: under `O=C(NS(=O)(=O)c1ccccc1)c1ccccn1` stands > 50 µM.
On the same count and under the same terms, the figure for `O=C(NS(=O)(=O)c1ccc(Br)cc1)c1cccnc1` is 40.5 µM; for `O=C(NS(=O)(=O)c1ccc(F)cc1)c1cccc(C(=O)NS(=O)(=O)c2ccc(F)cc2)n1` it is 40.3 µM.
Still for that read-out and setting: the figure for `Cc1ccc(S(=O)(=O)NC(=O)c2ccccn2)cc1` is > 50 µM; for `O=C(NS(=O)(=O)c1ccc(Br)cc1)c1ccncc1` it is 38 µM; for `O=C(NS(=O)(=O)c1ccc(Br)cc1)c1cccc(C(=O)NS(=O)(=O)c2ccc(Br)cc2)n1` it is 35.6 µM.
With `O=C(NS(=O)(=O)c1ccc(F)cc1)c1ccncc1`, the half-maximal inhibitory concentration (IC50) is > 50 µM.

The test system of another assay is B16-F10. Kind of assay: Antiproliferative activity against mouse B16F10 cells after 48 hrs by MTT colorimetric assay. In kind it is functional, cell-based. The settings on record: B16-F10, 48 h. An outline of the steps:
as §1
As for `O=C(NS(=O)(=O)c1ccccc1)c1cccc(C(=O)NS(=O)(=O)c2ccccc2)n1`, the IC50 stood at 10.7 µM.
On the same count and under the same terms, under `O=C(NS(=O)(=O)c1ccc(Cl)cc1)c1ccccn1` stands 9.4 µM.
As for `O=C(NS(=O)(=O)c1ccc(Cl)cc1)c1cccc(C(=O)NS(=O)(=O)c2ccc(Cl)cc2)n1`, half-maximal inhibition (IC50) required 6.2 µM.
In turn, `O=C(NS(=O)(=O)c1ccccc1)c1cccnc1` showed an IC50 of 14.5 µM.
`O=C(NS(=O)(=O)c1ccccc1)c1ccccn1`: the IC50 is 14.2 µM.
`Cc1ccc(-c2cc(C(F)(F)F)nn2-c2ccc(S(N)(=O)=O)cc2)cc1` [CELECOXIB] yielded an IC50 of 85.6 µM.
`O=C(NS(=O)(=O)c1ccc(Br)cc1)c1cccnc1` gave an IC50 of 9.7 µM.
On the same count and under the same terms, the figure for `O=C(NS(=O)(=O)c1ccc(F)cc1)c1cccc(C(=O)NS(=O)(=O)c2ccc(F)cc2)n1` is 10 µM.
Same read-out and setting: under `Cc1ccc(S(=O)(=O)NC(=O)c2ccccn2)cc1` stands 16.7 µM.
On the same count and under the same terms, under `O=C(NS(=O)(=O)c1ccc(Br)cc1)c1ccncc1` stands 8.8 µM; under `O=C(NS(=O)(=O)c1ccc(Br)cc1)c1cccc(C(=O)NS(=O)(=O)c2ccc(Br)cc2)n1`, 2.8 µM.
As to `O=C(NS(=O)(=O)c1ccc(F)cc1)c1ccncc1`, half-maximal inhibition (IC50) required 13.8 µM.

Another assay concerns RAW264.7. Kind of assay: Inhibition of LPS-induced COX2 expression in mouse RAW264.7 cells at 0.75 to 1.5 uM treated 15 mins before LPS challenge measured after 18 hrs by Western blotting. In kind it is functional, cell-based.
Settings: not given
In short, it runs like this:
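RAW 264.7 cells (5 × 10⁵) were plated for 24 h, then pretreated with compound for 15 min before LPS stimulation for 18 h. Cells were lysed in lysis buffer and COX-2 protein was detected by Western immunoblot.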
For the compound `O=C(NS(=O)(=O)c1ccc(Br)cc1)c1cccc(C(=O)NS(=O)(=O)c2ccc(Br)cc2)n1`, the inhibition entry was “Active”.

The target of another assay is Prostaglandin G/H synthase 2 (Mus musculus) (UniProt Q05769).
Sequence of Prostaglandin G/H synthase 2 (Mus musculus) (Q05769 whole entry, looked up): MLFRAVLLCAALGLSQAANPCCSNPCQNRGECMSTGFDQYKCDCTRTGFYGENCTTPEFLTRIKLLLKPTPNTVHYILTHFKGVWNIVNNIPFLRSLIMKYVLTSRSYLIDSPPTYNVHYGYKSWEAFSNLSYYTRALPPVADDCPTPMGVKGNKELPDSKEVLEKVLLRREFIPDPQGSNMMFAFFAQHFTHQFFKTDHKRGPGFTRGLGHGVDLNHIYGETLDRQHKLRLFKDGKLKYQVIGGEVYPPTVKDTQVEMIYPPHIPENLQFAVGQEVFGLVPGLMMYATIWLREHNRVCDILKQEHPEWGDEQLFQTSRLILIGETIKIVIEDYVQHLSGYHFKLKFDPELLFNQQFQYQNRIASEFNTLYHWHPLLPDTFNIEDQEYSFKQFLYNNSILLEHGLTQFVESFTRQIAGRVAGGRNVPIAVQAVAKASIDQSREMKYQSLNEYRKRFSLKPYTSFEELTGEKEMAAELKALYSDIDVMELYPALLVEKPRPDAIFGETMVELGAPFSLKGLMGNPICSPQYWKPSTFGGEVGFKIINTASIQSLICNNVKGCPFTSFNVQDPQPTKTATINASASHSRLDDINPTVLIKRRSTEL
Settings: not given
The compound `O=C(NS(=O)(=O)c1ccccc1)c1cccc(C(=O)NS(=O)(=O)c2ccccc2)n1` yielded an IC50 of 3.7 µM.
The same measure, in the same setting: under `O=C(NS(=O)(=O)c1ccc(Cl)cc1)c1ccccn1` stands 6 µM.
Still for that read-out and setting: the figure for `O=C(NS(=O)(=O)c1ccc(Cl)cc1)c1cccc(C(=O)NS(=O)(=O)c2ccc(Cl)cc2)n1` is 1.9 µM; for `O=C(NS(=O)(=O)c1ccccc1)c1cccnc1` it is 15.8 µM; for `O=C(NS(=O)(=O)c1ccccc1)c1ccccn1` it is 8.8 µM.
The compound `O=C(NS(=O)(=O)c1ccc(Br)cc1)c1cccnc1` had an IC50 of 4.9 µM.
On the same count and under the same terms, the figure for `O=C(NS(=O)(=O)c1ccc(F)cc1)c1cccc(C(=O)NS(=O)(=O)c2ccc(F)cc2)n1` is 2.6 µM; for `Cc1ccc(S(=O)(=O)NC(=O)c2ccccn2)cc1` it is 8 µM.
Same read-out and setting: the figure for `O=C(NS(=O)(=O)c1ccc(Br)cc1)c1ccncc1` is 7.8 µM; for `O=C(NS(=O)(=O)c1ccc(Br)cc1)c1cccc(C(=O)NS(=O)(=O)c2ccc(Br)cc2)n1` it is 0.8 µM.
On the same count and under the same terms, the figure for `O=C(NS(=O)(=O)c1ccc(F)cc1)c1ccncc1` is 12.1 µM.

Another assay concerns MCF7. Nature of the assay: Antiproliferative activity against human MCF7 cells after 48 hrs by MTT colorimetric assay. It is filed as functional, cell-based. The settings on record: MCF7, 48 h. An outline of the steps:
as §1
With `O=C(NS(=O)(=O)c1ccccc1)c1cccc(C(=O)NS(=O)(=O)c2ccccc2)n1`, the IC50 amounted to 9.3 µM.
The same measure, in the same setting: under `O=C(NS(=O)(=O)c1ccc(Cl)cc1)c1ccccn1` stands 9.8 µM; under `O=C(NS(=O)(=O)c1ccc(Cl)cc1)c1cccc(C(=O)NS(=O)(=O)c2ccc(Cl)cc2)n1`, 4.2 µM; under `O=C(NS(=O)(=O)c1ccccc1)c1cccnc1`, 11.5 µM.
The same measure, in the same setting: under `O=C(NS(=O)(=O)c1ccccc1)c1ccccn1` stands 10.6 µM.
Same read-out and setting: under `Cc1ccc(-c2cc(C(F)(F)F)nn2-c2ccc(S(N)(=O)=O)cc2)cc1` [CELECOXIB] stands 40.8 µM; under `O=C(NS(=O)(=O)c1ccc(Br)cc1)c1cccnc1`, 8.3 µM; under `O=C(NS(=O)(=O)c1ccc(F)cc1)c1cccc(C(=O)NS(=O)(=O)c2ccc(F)cc2)n1`, 4.6 µM.
Take `Cc1ccc(S(=O)(=O)NC(=O)c2ccccn2)cc1`: the concentration for half-maximal inhibition (IC50) was determined as 11.8 µM.
The compound `O=C(NS(=O)(=O)c1ccc(Br)cc1)c1ccncc1` showed an IC50 of 8.7 µM.
The same measure, in the same setting: the figure for `O=C(NS(=O)(=O)c1ccc(Br)cc1)c1cccc(C(=O)NS(=O)(=O)c2ccc(Br)cc2)n1` is 1.8 µM.
On the same count and under the same terms, under `O=C(NS(=O)(=O)c1ccc(F)cc1)c1ccncc1` stands 13.9 µM.

The test system of the next assay is RAW264.7. Kind of assay: Antiinflammatory activity in mouse RAW264.7 cells assessed as inhibition of LPS-induced PGE2 production. It is filed as functional, cell-based.
Settings: not given
For `O=C(NS(=O)(=O)c1ccccc1)c1cccc(C(=O)NS(=O)(=O)c2ccccc2)n1`, the IC50 was 1.6 µM.
On the same count and under the same terms, under `O=C(NS(=O)(=O)c1ccc(Cl)cc1)c1ccccn1` stands 2.8 µM.
Same read-out and setting: under `O=C(NS(=O)(=O)c1ccc(Cl)cc1)c1cccc(C(=O)NS(=O)(=O)c2ccc(Cl)cc2)n1` stands 0.87 µM; under `O=C(NS(=O)(=O)c1ccccc1)c1cccnc1`, 9.5 µM; under `O=C(NS(=O)(=O)c1ccccc1)c1ccccn1`, 4.5 µM.
On the same count and under the same terms, the figure for `Cc1ccc(-c2cc(C(F)(F)F)nn2-c2ccc(S(N)(=O)=O)cc2)cc1` [CELECOXIB] is 0.1 µM.
`O=C(NS(=O)(=O)c1ccc(Br)cc1)c1cccnc1`: the IC50 was found to be 2.8 µM.
On the same count and under the same terms, the figure for `O=C(NS(=O)(=O)c1ccc(F)cc1)c1cccc(C(=O)NS(=O)(=O)c2ccc(F)cc2)n1` is 1.1 µM.
On to `Cc1ccc(S(=O)(=O)NC(=O)c2ccccn2)cc1`, for which the 50% inhibitory concentration (IC50) is 5.9 µM.
As for `O=C(NS(=O)(=O)c1ccc(Br)cc1)c1ccncc1`, the IC50 was determined as 5.5 µM.
In the case of `O=C(NS(=O)(=O)c1ccc(Br)cc1)c1cccc(C(=O)NS(=O)(=O)c2ccc(Br)cc2)n1`, the concentration for half-maximal inhibition (IC50) amounted to 0.15 µM.
On the same count and under the same terms, the figure for `O=C(NS(=O)(=O)c1ccc(F)cc1)c1ccncc1` is 9.2 µM.
